Published values collected from several papers.
Lines come from different studies, so protocols differ.
Target: Calcium/calmodulin-dependent protein kinase type II subunit alpha (CAMK2A, Homo sapiens, UniProt Q9UQM7)

Compound	test	conditions	remaining binding
Nc1ncc2c(n1)-c1c([nH]c3ccc(C#CC4CC4)cc13)CCCC2	binding, competition with immobilised ligand	1 µM	100%
N#CC1(c2ccccn2)CCN(Cc2cc(C(=O)N3CCCC3)c(=O)n3ccccc23)CC1	cell-free assay, competition with immobilised ligand	1 µM	84%
O=C(NCCCN1CCOCC1)c1ccc(Nc2ncc(Cl)c(-c3ccc(Cl)s3)n2)cc1	binding, competition with immobilised ligand	1 µM	91%
COc1cnc(Nc2cccc(S(N)(=O)=O)c2)nc1N1CCN(c2ccccc2)CC1	binding, competition with immobilised ligand	1 µM	87%
Cc1cnn2ncc(-c3ccnc(N(C)C)n3)c2c1	binding	1 µM	86%
Cc1cnc(Nc2ccc(C(=O)N3CCC(N4CCCC4)CC3)cc2)nc1-c1cc2ccccc2s1	binding, competition with immobilised ligand	1 µM	58%
CN(C)c1nccc(-c2cnc3ncccn23)n1	binding	1 µM	92%
CS(=O)(=O)NCC[C@H](NC(=O)c1cncc2c1cnn2-c1ccc(F)cc1)c1ccnc(S(C)(=O)=O)c1	cell-free assay, competition with immobilised ligand	1 µM	100%
CNC(=O)[C@@H]1CC[C@@H](n2c(-c3ccc4cnccc4c3)nc3ccc(C(=O)NCc4cccc(C(N)=O)c4)cc32)C1	binding, competition with immobilised ligand	1 µM	100%
CN(CCCC(F)(F)F)c1nccc(-c2cnn3ncccc23)n1	binding	1 µM	91%
COc1ccc2c(c1)O[C@H](c1ccc(OC)c(OC)c1)C[C@@H]2NC(=O)C1(c2ccc3c(c2)OC(F)(F)O3)CC1	cell-free assay, competition with immobilised ligand	1 µM	100%
O=C(c1ccc(Nc2ncc(Cl)c(-c3ccc(Cl)s3)n2)cc1)N1CCC(N2CCCC2)CC1	binding, competition with immobilised ligand	1 µM	82%
CN(c1nccc(-c2cnn3ncccc23)n1)C1CC1	binding	1 µM	93%
O=C(N1CCS(=O)(=O)CC1)N1C[C@H](c2ccc(OC(F)(F)F)cc2)C[C@H](c2nc(C3CC3)no2)C1	cell-free assay, competition with immobilised ligand	1 µM	100%
O=C(NCC1CCOCC1)c1n[nH]cc1NC(=O)c1c(F)cccc1F	binding, competition with immobilised ligand	1 µM	94%
O=C(NC[C@@H]1[C@H]2CN(C(=O)OCc3cc(C(F)(F)F)cc(C(F)(F)F)c3)C[C@@H]12)c1ccc2[nH]nnc2c1	cell-free assay, competition with immobilised ligand	1 µM	91%
N[C@H]1CCN(c2nccc(-c3cnn4ncccc34)n2)C1	binding	1 µM	100%
C[C@@H](c1ccc(-n2cnc3c(N)ncnc32)cc1)N1CCc2nn(C)c(Cc3ccccc3)c2C1=O	binding, competition with immobilised ligand	0.1 µM	91%
C[C@@H]1CCN(c2nccc(-c3cnn4ncccc34)n2)C1	binding	1 µM	80%
COc1ncc2cc3ccccc3nc2c1C#N	cell-free assay, competition with immobilised ligand	5 µM	95%
CCOC(=O)c1cc2cc(-c3cc(C(=O)NCc4ccc(C(=O)O)cc4)nn3C)ccc2[nH]1	cell-free assay, competition with immobilised ligand	0.1 µM	76%
c1cnn2ncc(-c3ccnc(N4CCC45COC5)n3)c2c1	binding	1 µM	76%
